FLuc inhib CS = firefly luciferase enzyme inhibitors, primary screen, artefact control for luciferase-based inhibitor screens, biochemical, luminescence, ATPLite; Luciferin 4-monooxygenase (Photinus pyralis), P08659; 10 min; inhibition, % at 10 µM; hit rate 1.5% among 200,000;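 active means inhibition above about 50% when tested at 10 µM, limit read from the data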
Target sequence (P08659 whole entry, looked up): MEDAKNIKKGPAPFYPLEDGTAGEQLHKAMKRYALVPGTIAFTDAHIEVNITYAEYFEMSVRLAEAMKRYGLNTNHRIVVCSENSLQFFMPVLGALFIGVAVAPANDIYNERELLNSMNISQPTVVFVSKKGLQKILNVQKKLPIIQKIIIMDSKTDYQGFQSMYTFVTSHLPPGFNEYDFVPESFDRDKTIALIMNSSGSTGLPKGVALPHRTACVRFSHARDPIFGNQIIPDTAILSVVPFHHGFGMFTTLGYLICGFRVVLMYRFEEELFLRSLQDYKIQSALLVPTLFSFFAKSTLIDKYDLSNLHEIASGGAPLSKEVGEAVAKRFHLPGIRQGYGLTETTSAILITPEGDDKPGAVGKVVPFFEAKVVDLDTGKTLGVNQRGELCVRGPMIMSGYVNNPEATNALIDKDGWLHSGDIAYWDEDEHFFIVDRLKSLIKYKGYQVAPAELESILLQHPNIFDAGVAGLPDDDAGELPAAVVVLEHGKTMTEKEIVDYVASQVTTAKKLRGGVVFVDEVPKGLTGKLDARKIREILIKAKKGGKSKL
Redox H2O2 prof = compounds producing H2O2 with reducing agent – biochemical, NIH compound library profiling, artefact control for MLSCN library redox annotation, primary screen | DTT-dependent redox cycling H2O2, phenol red/HRP absorbance; 100% = 100 µM peroxide control, 0% = buffer | activation, % at 10 µM | hit rate 0.03% among 200,000;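 active means activation of at least 50% relative to the plate's high and low controls in the primary single-dose screen; inactive means activation below 50%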;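 further: compound incubated with DTT at 0.8 mM final as the reducing agent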
FLuc stim CS = FLuc activators, initial screening, artefact control for FLuc-dependent activation tests, biochemical, ATPlite luminescence | 200,000 tested, under 10 active | ATPlite luciferase biochemical, 10 min; 0 = ATP-free wells, 1 = DMSO control | activation factor at 10 µM;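 active means luciferase activation factor, scaled between plate controls, of at least 2 with compound at 10 µM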
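Assay system – cell-free luciferase reagent · Medium – PBS-based ATP solution · Dosing – test compounds dosed from 2 mM stocks in 100% DMSO · Timing – 10 min, room temperature · Technique – light output (luminescence) · Measure – luminescence gain marking luciferase activators · Controls – No-ATP low control, compound-free enzyme-plus-ATP high control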
ABCB1 block = ABCB1 efflux pump inhibitors, primary screen, cell-based, multiplex, flow cytometry, ABCG2 counter-screen; hit rate 0.067% among 190,000; inhibition, % at 6.6 µM; CCRF-Adr cells, JC-1 efflux; ATP-dependent translocase ABCB1 (Homo sapiens), P08183; in the data active means inhibition above about 40%;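 further: 0% = vehicle and 100% = reference inhibitor; higher value means more JC-1 retained so stronger ABCB1 efflux block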
Measles CPE = compounds protecting cells from measles virus cytopathic effect, primary screen, measles RdRp inhibitor project, single point, MLSMR library, absorbance; Measles virus-infected cells, CPE protection; protection (pct of control), % at 4 µM; hit rate 1.5% among 140,000; AID 841, 2007; in the data active means protection mostly above about 24%, no sharp cut-off; inactive means mostly below about 26%
ABCG2 block = ABCG2 efflux pump inhibitors, primary screen, multiplex with ABCB1, IgMXP3 cells, flow cytometry; JC-1 efflux; inhibition, % at 6.6 µM; hit rate 0.1% among 190,000;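 active means inhibition above 80%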;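 further: 0% = DMSO and 100% = nicardipine control wells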
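test system = two drug-resistant human cell lines, ABCG2 and ABCB1 | amount = 3 million cells/mL final, two lines in 1:1 ratio | reagent = JC-1 transporter substrate | doses = one concentration, 6.6 µM final | incubation = 10 min at 25 °C | signal = flow cytometric JC-1 green MFI at 530 nm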
* hit, by the source's call; x = no result shown. Sampled rows, rich in hits. Any-hit rate of the full collection: about 2.7%.

SMILES	FLuc inhib CS	Redox H2O2 prof	FLuc stim CS	ABCB1 block	Measles CPE	ABCG2 block
COc1ccc(CN2CCCCC2c2cccnc2)cc1C (stereo unspecified)	-5	-1	1	1	38*	5
CC(NC(=O)Oc1ccccc1)C(c1cccs1)N1CCOCC1 (stereo unspecified)	-5	1	1.1	0	17	0
COCCOC(=O)C1=C(N)Oc2c(c(=O)oc3ccccc23)C1c1ccncc1 (stereo unspecified)	-1	2	1	0	9	1
O=c1[nH]c(=S)[nH]c(O)c1N=Nc1ccc(OC(F)F)cc1	57*	-2	0.4	-1	x	5
CC(=O)Nc1ccccc1C(=O)OCc1ccc(F)cc1	-10	0	1.1	0	x	1
COc1ccc(N=Nc2c(O)[nH]c(=S)[nH]c2=O)cc1	59*	0	0.4	0	x	2
Cc1cc(C(=O)CS(=O)(=O)c2ccccc2)cc(C)c1OC(=O)N(C)C	78*	-1	0.2	-1	x	2
Cc1cccc(OCC(=O)N2CCN(Cc3ccncc3)CC2)c1	-7	0	1.1	1	43*	3
CC(C)(C)n1cc(C(=O)c2ccc3ccccc3c2O)cn1	69*	-1	0.3	1	x	6
O=[N+]([O-])/C=C1\NCCN1Cc1ccc(Cl)nc1	-3	0	1	0	7	3
CN1C(=O)C(=Cc2ccc(-c3cccc(Cl)c3)o2)C(=O)N(C)C1=O	-5	-1	1.1	-7	20*	-17
CNC(=O)Oc1cccc(-c2cn3cc(OC(=O)NC)ccc3n2)c1	73*	3	0.3	0	8	0
Cc1ccc(Sc2ccc(C=C3C(=O)N(C)C(=O)N(C)C3=O)o2)cc1	8	-1	0.9	-3	x	-6
CN(C)C(=O)Oc1ccc(OC(=O)N(C)C)cc1	-10	-1	1.1	0	21	0
CC(=O)Nc1ccccc1C(=O)OCC(=O)c1ccc2c(c1)OCCO2	82*	0	0.2	-2	6	29
O=c1[nH]c(=O)n(CCC2=CCCCC2)c(O)c1C=NCCN1CCNCC1	-5	0	1.1	0	35*	2
C=CCn1c(O)c(C=NCCN2CCNCC2)c(=O)[nH]c1=O	-4	-13	1	0	2	2
CCCN1C2CCCC1CC(NC(C)=O)C2 (stereo unspecified)	-5	-3	1	0	49*	0
CNC(=O)Oc1ccc(-c2cn3cc(Cl)ccc3n2)cc1	93*	0	0.1	1	13	19
CCOCCCNC(=O)C1c2cc(OC)c(OC)cc2C(=O)N2CCCCC12 (stereo unspecified)	-4	0	1	0	11	-9
C/C(=N\NC(N)=O)c1c(O)n(C)c(=O)n(C)c1=O	0	-3	1	0	x	0
OC(c1ccc(F)cc1)C(c1ccccc1)N1CCOCC1 (stereo unspecified)	-3	0	1	-1	39*	-3
Clc1ccc2c(c1)C(c1ccccc1Cl)=NCc1nnc(N3CCN(CCOc4ccccc4)CC3)n1-2	-6	0	1.1	-3	28*	-15
CN(C)C(=O)Oc1ccc(OCc2nc3ccccc3[nH]2)cc1	80*	0	0.2	1	3	4
CCC(CC)N1CCN(C(=O)Cc2ccccc2)CC1	-5	0	1	0	43*	0
Cc1nc2ccccc2c(=O)n1-c1ccc(F)cc1	-9	0	1.1	1	31*	3
O=c1[nH]c(=S)[nH]c(O)c1N=Nc1cc2c(cc1[N+](=O)[O-])OCO2	8	0	0.9	-1	x	-2
CNC(=O)Oc1ccc2c(c1)C(=O)c1ccccc1CO2	40	0	0.6	0	7	0

From PubChem BioAssay
